The list is not random: actives were taken first. Their share in the collection is about 1.9%.
CHRM4 agonist: agonists of human muscarinic M4 receptor (CHRM4) | P08173 | CHO-K1 hM4/Gqi5, Fluo-8 calcium fluorescence; vehicle 0%, full acetylcholine response 100% | activation, % at 3 µM | 360,000 tested, 0.14% active;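 active means activation above the run mean over all test wells plus 3 SD, cut at about 32% in these data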;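 further: peak over basal fluorescence ratio per well then scaled between controls; 0% = DMSO wells and 100% = acetylcholine at EC100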
CHRM4 PAM: CHRM4 positive allosteric modulation; activation, % at 3 µM; 360,000 tested, 0.4% active; CHO-K1 hM4/Gqi5, Fluo-8 calcium fluorescence, ACh EC20; 0% = ACh EC20, 100% = maximal ACh; P08173;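 active means activation above its plate's cutoff, the mean activation of sample wells plus 3 SD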
CHRM5 antagonist: antagonists of human muscarinic M5 receptor (CHRM5) | CHO-hM5 cells, Fluo-8 calcium fluorescence, ACh EC80 | inhibition, % at 3 µM | P08912 | 360,000 tested, 0.59% active;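 active means inhibition above a per-plate cutoff, the mean of that plate's test compounds plus 3 SD, cut at about 27% in these data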;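 further: 0% = acetylcholine EC80 with DMSO and 100% = DMSO without agonist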
Target sequence (P08912 whole entry, looked up): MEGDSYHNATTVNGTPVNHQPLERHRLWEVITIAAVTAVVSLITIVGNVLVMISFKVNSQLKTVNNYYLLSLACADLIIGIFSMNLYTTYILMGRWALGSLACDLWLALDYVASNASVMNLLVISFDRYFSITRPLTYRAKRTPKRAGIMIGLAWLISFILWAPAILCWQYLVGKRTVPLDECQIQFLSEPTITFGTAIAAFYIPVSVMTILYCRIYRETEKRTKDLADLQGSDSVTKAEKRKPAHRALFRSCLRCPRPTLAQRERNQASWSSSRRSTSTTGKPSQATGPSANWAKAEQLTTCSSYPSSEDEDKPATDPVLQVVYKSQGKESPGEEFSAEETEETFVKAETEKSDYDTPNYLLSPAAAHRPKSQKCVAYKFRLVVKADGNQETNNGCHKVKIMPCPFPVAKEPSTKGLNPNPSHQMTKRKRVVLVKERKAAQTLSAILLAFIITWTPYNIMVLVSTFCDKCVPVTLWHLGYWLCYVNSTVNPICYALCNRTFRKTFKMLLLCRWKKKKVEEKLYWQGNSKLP
M4 antag: CHRM4 antagonism in calcium assay. P08173. CHO-hM4 cells, ACh EC80, Fluo-8 calcium fluorescence. inhibition, % at 3 µM. 360,000 tested, 0.73% active. AID 624125;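 active means inhibition above its plate's cutoff, the mean inhibition of sample wells plus 3 SD, cut at about 27% in these data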;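 further: 0% = acetylcholine EC80 with DMSO and 100% = DMSO without agonist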
CHRM5 agonist: CHRM5 agonism in calcium assay. CHO-K1 hM5 cells, Fluo-8 calcium fluorescence; 0% DMSO wells, 100% maximal acetylcholine response. 360,000 tested, 0.19% active. P08912. AID 624037. activation, % at 3 µM;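 active means activation above the run's mean over test compounds plus 3 SD, cut at about 23% in these data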;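 further: signal is peak over basal fluorescence ratio across the kinetic read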
CHRM5 PAM: potentiates acetylcholine response at human M5 receptor | P08912 | CHO-K1 hM5, Fluo-8 calcium, ACh EC20 PAM; 0% = ACh EC20, 100% = ACh EC100 | activation, % at 3 µM | 360,000 tested, 0.3% active | AID 624038;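 active means activation above the run cutoff, the mean activation of all test compounds plus 3 SD, cut at about 18% in these data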
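Test system: CHO-K1 hM5 cells / Doses: single-point, 3 µM nominal / Times: Post-acetylcholine fluorescence recording 140 s / Technique: Fluo-8 calcium fluorescence / Measure: Max/basal fluorescence ratio as % of EC20–EC100 ACh window / Benchmarks: low control EC20 acetylcholine (0%), high control EC100 acetylcholine (100%) / Replicates: one well per compound, no replicates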
An asterisk follows results filed as active.

SMILES	CHRM4 agonist	CHRM4 PAM	CHRM5 antagonist	M4 antag	CHRM5 agonist	CHRM5 PAM
O=C(NCc1ccccc1)c1ccc(F)c(F)c1	3.6	19.9*	-14.5	1.7	1.2	6.2
COc1cc(C(=O)COC(=O)c2cc([N+](=O)[O-])ccc2N2CCOCC2)ccc1OC(F)F	2.2	-4.0	7.3	28.2*	-5.6	-9.0
COc1ccc2c(c1)OC[C@H]1[C@H]2N2C(=O)c3cc(OC)ccc3NC(=O)[C@@]2(C)[C@H]1c1ccccc1	-0.2	-6.0	4.3	26.5*	-0.3	-9.9
O=C(NCC(=O)N(CC1CCCO1)C(C(=O)NC1CCCC1)c1cccnc1)c1ccco1 (stereo not given)	0.8	16.6	-12.7	4.9	8.2	23.1*
S=C(NCCc1ccccc1)N1CCCC1	0.8	-10.8	2.7	-0.9	-5.0	7.8
COCCN(Cc1ccccc1)C(=O)c1cccc(S(=O)(=O)N2CCN(Cc3ccccc3)CC2)c1	8.2	-6.3	-2.3	2.3	0.7	-4.3
CN(C)c1ccc(/C=C/c2ccc3c4ccccc4ccc3[n+]2-c2ccccc2)cc1	18.5	-22.5	43.2*	40.3*	-1.2	-27.6
Cc1ccc(S(=O)(=O)N2CC3C(=O)CC(c4ccccc4)N(S(=O)(=O)c4ccc(C)cc4)C3CC2c2cccc(Cl)c2)cc1 (stereo not given)	2.9	6.5	9.3	-8.3	2.6	-3.8
CCCCCCCCCCC[N+](C)(C)CC/C=C1/c2ccccc2Sc2ccc(Cl)cc21	0.6	-19.3	82.2*	52.2*	-8.0	-18.2
COc1ccc2nc3ccccc3nc2c1NC(=O)c1ccccc1Cl	7.1	-10.4	27.9*	2.8	0.1	-13.6
O=C(Nc1ccc(Oc2ccccc2)cc1)c1ccc2sc([C@H]3C[C@H](O)[C@@H](CO)O3)nc2c1	9.3	-1.7	7.6	28.2*	4.1	-2.6
CC(C)N(C(=O)CN(C#N)c1nc(N(C)C)nc(N(C)C)n1)c1ccccc1	0.2	41.6*	-2.5	-1.3	1.7	2.6
CC1(C(=O)NCc2cccc3ccccc23)CCN1C(=O)Cc1ccc(-c2ccccc2)cc1 (stereo not given)	10.9	-6.0	13.7	21.4	1.2	-8.7
COc1ccccc1N1CCN(c2ccc3c(c2)S(=O)(=O)c2cccc(C(=O)NCc4cccc(F)c4)c2C3=O)CC1	9.7	-8.4	21.7	9.1	-0.1	-7.4
COc1ccc(Cl)cc1CNC[C@H]1O[C@@H](n2cnc3c(=O)[nH]c(N)nc32)[C@H](O)[C@@H]1O	0.7	-3.1	10.3	-0.3	1.0	-2.7
COc1ccc(C(=O)n2cnc3ccccc32)cc1	0.3	14.3*	-1.6	-21.1	1.1	2.9
COc1ccc(NC(=O)CSc2nnnn2C)c([N+](=O)[O-])c1	1.2	8.7	31.8*	8.7	-3.1	-7.8
O=C(COC(=O)CCC1CCCC1)Nc1ccccc1OC(F)F	4.2	22.1*	5.8	3.2	-2.4	3.8
CC(=O)NC(c1cccc(F)c1)c1nc(-c2cc(F)cc(Cl)c2)cs1 (stereo not given)	0.9	0.1	-2.8	-2.6	0.6	-2.8
CC(=O)/C(C(=N)N1CCN(Cc2ccccc2)CC1)=C(\C)O	0.3	5.7	-5.6	-0.5	-2.3	-0.1
O=C1C=C(O)c2cccc(O)c2C1=O	-0.1	3.8	2.6	-2.3	3.7	3.0
CCc1cc(C(=O)OC)c(NC(=O)c2ccoc2C)s1	-0.4	9.1	-9.4	5.5	1.4	8.0
OC(c1ccccc1)(c1ccccc1)C1CCN(CCCOc2ccc3c(c2)CCCC3)CC1	14.9	-12.0	26.5	31.8*	-2.6	-23.5
CCc1nc2ccc(C(=O)NCc3ccc4c(c3)OCO4)cn2c1N(C)Cc1cccs1	7.4	-12.4	3.0	17.6	-1.7	-6.7
CCCCNC(=O)c1nc(C2CCN(S(=O)(=O)c3cccc(C(F)(F)F)c3)CC2)oc1-c1ccccc1	0.5	9.7	11.4	-0.5	3.3	11.8
SMILES	CHRM4 agonist	CHRM4 PAM	CHRM5 antagonist	M4 antag	CHRM5 agonist	CHRM5 PAM
O=C(O)c1ccc(CNCc2cccc(Cl)c2Cl)cc1	2.2	27.6*	-13.2	-5.1	-4.2	15.3
Cc1ccc(NS(=O)(=O)c2ccc(OCC(=O)Nc3cccc([N+](=O)[O-])c3)c(C)c2)cc1	4.1	-27.7	8.8	29.9*	-5.3	-7.8
Cc1cccc(C)c1NC(=O)C1(C)CSCC(=O)N1CCc1ccc(O)cc1 (stereo not given)	3.0	7.1	-4.6	-18.3	0.9	0.7
CC1(c2ccc(OC(F)F)cc2)NC(=O)N(CC(=O)Nc2ccc(F)cc2)C1=O (stereo not given)	32.1*	18.8	8.6	-13.3	24.1*	-4.7
Cc1cccc(OCc2nnc(SCC(=O)N(C(C)C)C(C)C)n2Cc2ccco2)c1C	0.0	13.5	6.6	-3.3	-1.3	15.3
Nc1nc(Nc2ccccc2)sc1C(=O)c1ccccc1	12.8	11.9*	-0.9	-19.0	33.2*	8.5
Cn1c(=O)c2[nH]c(C3CC=CCC3)nc2n(C)c1=O (stereo not given)	1.1	-0.6	6.8	-5.3	2.6	5.1
CSc1ccc(CNC(=O)C2CCC(=O)N(CCc3ccc(Cl)cc3)C2)cc1 (stereo not given)	5.0	-1.9	8.6	-1.5	0.2	-1.7
CCOc1ccc(C(=O)NCc2ccccn2)cc1	0.8	31.2*	0.4	0.7	0.0	3.4
COc1ccc(C(=O)/C=C/C(=O)N(CC(=O)NC2CCCCC2)Cc2cccs2)c(O)c1	15.6	-17.8	18.9	34.5*	10.5	-3.6
C(=Cc1c[nH]c2ccccc12)c1nccc2ccccc12	4.4	2.0	21.9	-5.5	9.9	-4.3
NC(Cc1ccc(C(F)(F)F)cc1)c1csc(Nc2cc(Oc3ccccc3)ncn2)n1 (stereo not given)	12.1	1.3	3.3	13.1	1.6	-0.9
Cc1nn(CC(=O)N2CCc3ccccc3C2)c(C)c1Cl	-0.7	0.7	-11.4	-8.2	-5.1	21.3*
CCCS(=O)(=O)Nc1ccc(Nc2c3ccccc3nc3ccccc23)c(OC)c1	1.9	-3.7	-12.2	-8.5	-9.2	10.1
C[C@H](CO)N1C[C@H](C)[C@H](CN(C)C(=O)OCc2ccccc2)OCc2cnnn2CCCC1=O	0.2	0.3	1.2	6.9	-0.1	1.5
CCOc1ccccc1Oc1c(C)oc2c(CN3CCN(CCO)CC3)c(O)ccc2c1=O	1.4	2.2	-6.0	-4.9	0.7	9.9
O=[N+]([O-])c1cc2oc3c(c2c(C=NCc2ccccc2)c1O)CCCC3	1.2	13.5	3.1	35.3*	-1.1	7.5
CCCCN1C(=N)N([C@@H](C)CN2CCC[C@H]2CN2C(N)=NC[C@@H]2Cc2ccccc2)C[C@H]1[C@H](C)CC	-0.1	-6.6	4.1	13.8	-9.3	0.9
Cc1cccc(CN2C(=O)/C(=C\c3ccc(C(=O)NCCN4CCOCC4)cc3)Sc3ccccc32)c1	23.2	-10.1	31.5*	18.2	-1.6	-12.7

Screening data deposited in PubChem BioAssay by The Scripps Research Institute Molecular Screening Center.
